{"source": "ChEMBL document CHEMBL4477166", "about": "“18β-Glycyrrhetinic Acid Derivatives Possessing a Trihydroxylated A Ring Are Potent Gram-Positive Antibacterial Agents” (2016)", "key": {"Bacillus thuringiensis": {"system": "Bacillus thuringiensis", "assay": "Antibacterial activity against Bacillus thuringiensis measured after 5 to 6 hrs by microdilution titre technique", "format": "functional"}, "Escherichia coli [1]": {"system": "Escherichia coli", "assay": "Antibacterial activity against Escherichia coli measured after 5 to 6 hrs by microdilution titre technique", "format": "functional"}, "Bacillus subtilis [2]": {"system": "Bacillus subtilis", "assay": "Antibacterial activity against Bacillus subtilis ATCC 6051 by microdilution assay", "format": "functional", "procedure,_shortened": "(§1)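 Turbidimetric broth microdilution. Log-phase cells were washed and resuspended in broth (LB at 37 °C for B. subtilis and S. aureus; oat bran broth at 28 °C for S. scabies) and seeded at 1 × 10⁵ CFU/mL. Twofold serial dilutions were made with DMSO ≤1% (v/v). A620 was read, then plates were incubated with vigorous shaking. MIC was the lowest concentration with no apparent growth versus vehicle-only medium without cells. Run in triplicate.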"}, "Streptomyces scabiei [3]": {"system": "Streptomyces scabiei", "assay": "Antibacterial activity against Streptomyces scabiei CGMCC4.7610246 by microdilution assay", "format": "functional", "procedure,_shortened": "as §1"}, "Staphylococcus aureus [4]": {"system": "Staphylococcus aureus", "assay": "Antibacterial activity against Staphylococcus aureus ATCC 25923 by microdilution assay", "format": "functional", "procedure,_shortened": "as §1"}, "Staphylococcus aureus [5]": {"system": "Staphylococcus aureus", "assay": "Antibacterial activity against methicillin-resistant Staphylococcus aureus by microdilution assay", "format": "functional", "procedure,_shortened": "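Log-phase cells seeded at 1 × 10⁵ CFU/mL. Twofold serial dilutions made in broth with DMSO cosolvent, at most 1% v/v. Turbidity read at 620 nm before and after incubation with vigorous shaking. MIC is the lowest concentration with no apparent growth versus the medium-plus-vehicle control. Run in triplicate.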"}, "Escherichia coli [6]": {"system": "Escherichia coli", "assay": "Antibacterial activity against Escherichia coli at 100 uM measured after 5 to 6 hrs by microdilution assay", "format": "functional, organism-based"}, "Pseudomonas aeruginosa [7]": {"system": "Pseudomonas aeruginosa", "assay": "Antibacterial activity against Pseudomonas aeruginosa at 100 uM measured after 5 to 6 hrs by microdilution assay", "format": "functional, organism-based"}, "Pseudomonas aeruginosa [8]": {"system": "Pseudomonas aeruginosa", "assay": "Antibacterial activity against multi-drug resistant Pseudomonas aeruginosa at 100 uM measured after 5 to 6 hrs by microdilution assay", "format": "functional, organism-based", "procedure,_shortened": "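Log-phase cells seeded at 1 × 10⁵ CFU/mL. Single-dose screen at 100 μM, with DMSO cosolvent at most 1% v/v. Growth measured turbidimetrically at 620 nm, before and after incubation with vigorous shaking.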"}, "Bacillus subtilis [9]": {"system": "Bacillus subtilis", "assay": "Antibacterial activity against Bacillus subtilis ATCC 6051 by time-kill analysis", "format": "functional, organism-based", "procedure,_shortened": "(§2)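 Time-kill in LB at 37 °C. B. subtilis or S. aureus suspensions were set at 5 × 10⁵ CFU/mL and exposed to 0.5×, 1×, 2× and 4× MIC alongside negative and positive controls. Samples of 1 mL were taken at 0, 2, 4, 6, 8, 12 and 24 h, serially diluted and plated for viable counts, and survival was calculated. Three repeats.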"}, "Streptomyces scabiei [10]": {"system": "Streptomyces scabiei", "assay": "Antibacterial activity against Streptomyces scabiei CGMCC4.7610246 by time-kill analysis", "format": "functional, organism-based", "procedure,_shortened": "(§3)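 Killing kinetics for S. scabies in oat bran broth at 28 °C, starting at 5 × 10⁵ CFU/mL. Exposure was 0.5×, 1×, 2× or 4× MIC, with negative and positive controls. Samples of 1 mL were withdrawn at 0, 4, 8, 16, 24 and 36 h, serially diluted and plated, and survival was calculated from colony counts. Performed in triplicate.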"}, "Staphylococcus aureus [11]": {"system": "Staphylococcus aureus", "assay": "Antibacterial activity against Staphylococcus aureus ATCC 25923 by time-kill analysis", "format": "functional, organism-based", "procedure,_shortened": "as §2"}, "Bacillus subtilis [12]": {"system": "Bacillus subtilis", "assay": "Antibacterial activity against Bacillus subtilis ATCC 6051 at 0.5 times MIC by time-kill analysis", "format": "functional, organism-based", "procedure,_shortened": "as §2"}, "Streptomyces scabiei [13]": {"system": "Streptomyces scabiei", "assay": "Antibacterial activity against Streptomyces scabiei CGMCC4.7610246 at 0.5 times MIC by time-kill analysis", "format": "functional, organism-based", "procedure,_shortened": "as §3"}, "Staphylococcus aureus [14]": {"system": "Staphylococcus aureus", "assay": "Antibacterial activity against Staphylococcus aureus ATCC 25923 at 0.5 times MIC by time-kill analysis", "format": "functional, organism-based", "procedure,_shortened": "as §2"}, "Streptomyces scabiei [15]": {"system": "Streptomyces scabiei", "assay": "Reduction in murX expression in Streptomyces scabiei CGMCC4.7610246 at 0.5 times MIC by qRT-PCR analysis relative to control", "format": "functional, organism-based", "procedure,_shortened": "(§4)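 Bacteria were grown in broth with compound at 0.5 × MIC or vehicle to exponential phase (OD620 = 0.4) and then pelleted. Total RNA was reverse-transcribed, and SYBR-based real-time PCR was run against housekeeping genes. Relative expression versus control was calculated by 2^−ΔΔCT. Mean ± SEM, n = 3, significance at p < 0.05.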"}, "Streptomyces scabiei [16]": {"system": "Streptomyces scabiei", "assay": "Reduction in p450 expression in Streptomyces scabiei CGMCC4.7610246 at 0.5 times MIC by qRT-PCR analysis relative to control", "format": "functional, organism-based", "procedure,_shortened": "as §4"}, "Escherichia coli [17]": {"system": "Escherichia coli", "assay": "Antibacterial activity against Escherichia coli ATCC 25922 measured after overnight incubation by microplate dilution assay", "format": "functional"}}, "note": "Calls of active or inactive are those of the source. No cut-off for these calls is given here."}
{"compound": "CC1(C)CC[C@]2(C(=O)O)CC[C@]3(C)C(=CC[C@@H]4[C@@]5(C)CC[C@H](O)C(C)(C)[C@@H]5CC[C@]43C)[C@@H]2C1", "note": "[OLEANOLIC_ACID]", "values": [{"measurement": "MIC", "setting": "Bacillus thuringiensis", "value": 1.9, "unit": "µg/mL"}, {"measurement": "MIC", "setting": "Escherichia coli [1]", "value": 7.8, "unit": "µg/mL"}]}
{"compound": "COC(=O)[C@@]1(C)CC[C@]2(C)CC[C@]3(C)C(=CC[C@@H]4[C@@]5(C)[C@@H](O)[C@H](O)[C@H](O)C(C)(C)[C@@H]5CC[C@]43C)[C@@H]2C1", "values": [{"measurement": "MIC", "setting": "Bacillus subtilis [2]", "value": 4, "unit": "µg/mL"}, {"measurement": "MIC", "setting": "Streptomyces scabiei [3]", "value": 1, "unit": "µg/mL"}, {"measurement": "MIC", "setting": "Staphylococcus aureus [4]", "value": 2, "unit": "µg/mL"}, {"measurement": "MIC", "setting": "Staphylococcus aureus [5]", "value": "> 32", "unit": "µg/mL"}, {"measurement": "Activity", "setting": "Escherichia coli [6]", "value": "inactive"}, {"measurement": "Activity", "setting": "Pseudomonas aeruginosa [7]", "value": "inactive"}, {"measurement": "Activity", "setting": "Pseudomonas aeruginosa [8]", "value": "inactive"}, {"measurement": "Activity", "setting": "Bacillus subtilis [9]", "value": "Dose-dependent effect"}, {"measurement": "Activity", "setting": "Streptomyces scabiei [10]", "value": "Dose-dependent effect"}, {"measurement": "Activity", "setting": "Staphylococcus aureus [11]", "value": "Dose-dependent effect"}, {"measurement": "Activity", "setting": "Bacillus subtilis [12]", "value": "inactive"}, {"measurement": "Activity", "setting": "Streptomyces scabiei [13]", "value": "inactive"}, {"measurement": "Activity", "setting": "Staphylococcus aureus [14]", "value": "inactive"}, {"measurement": "Activity", "setting": "Streptomyces scabiei [15]", "value": "Active"}, {"measurement": "Activity", "setting": "Streptomyces scabiei [16]", "value": "Active"}]}
{"compound": "CC1(C)[C@@H](O)C[C@H](O)[C@]2(C)[C@H]3CC=C4[C@@H]5C[C@@](C)(C(=O)O)CC[C@]5(C)CC[C@@]4(C)[C@]3(C)CC[C@@H]12", "values": [{"measurement": "MIC", "setting": "Escherichia coli [17]", "value": 16, "unit": "µg/mL"}]}
